According to PubChem BioAssay AID493081 (Broad Institute, 2011):
Activity calls are given as the source filed them.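 How the source made its calls: active means fitted half-maximal dose of growth inhibition at or below ten times the top valid tested dose; inconclusive means flat fit with moderate inhibition, or poor fit quality; inactive means the rest.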

Test system: C. albicans CaCi-2 + fluconazole, Alamar Blue, 48 h
Assay: growth inhibition of fluconazole-resistant C. albicans, confirmation, CaCi-2 isolate, dry powder retest, no file (AID 493081)
Details: not given
Outline: (§1)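 system = Candida albicans clinical isolate CaCi-2, fluconazole-resistant strain | quantity = starting inoculum OD600 0.00015 | also added = fluconazole at 8 µg/mL throughout the growth period | schedule = 48 h at 37 °C, then 2 h dye step | detection = Alamar Blue fluorescence, Ex 544/Em 590 nm | measure = fungal growth from fluorescence, lower signal meaning growth inhibition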

SMILES | AC50
CC1CCN(C(=O)Cn2c3ccccc3c3nc4n(c(=O)c32)CCS4)CC1 | 1.79 µM
COC(=O)Cn1nc(-c2cccc(F)c2)c2ccccc21 | 8.12 µM
O=C(Cn1c2ccc(F)cc2c2nc3n(c(=O)c21)CCS3)N1CCCCC1 | 0.413 µM
COC(=O)Cn1nc(-c2ccc(F)cc2)c2ccccc21 | 8.18 µM
O=C(Cn1c2ccc(F)cc2c2nc3n(c(=O)c21)CCS3)N1CCCC1 | 0.608 µM
O=C(Cn1c2ccccc2c2nc3n(c(=O)c21)CCS3)N1CCCC1 | 0.835 µM
CCN(CC)C(=O)Cn1c2ccc(F)cc2c2nc3n(c(=O)c21)CCS3 | 0.069 µM
O=C(Cn1c2ccccc2c2nc3n(c(=O)c21)CCS3)N1CCCCC1 | 0.606 µM
COC(=O)Cn1nc(-c2ccccc2C)c2ccccc21 | 6.14 µM
CCN(CC)C(=O)Cn1c2ccccc2c2nc3n(c(=O)c21)CCS3 | 7.43 µM
O=C(Cn1c2ccc(F)cc2c2nc3n(c(=O)c21)CCS3)N1CCCCCC1 | 0.629 µM
O=C(Cn1c2ccccc2c2nc3n(c(=O)c21)CCS3)N1CCOCC1 | 1.61 µM
COC(=O)Cn1nc(-c2ccccc2)c2ccccc21 | 1.27 µM

Test system: not listed separately
Assay: as above
Details: C. albicans CaCi-2 (fluconazole-resistant clinical isolate) + fluconazole, Alamar Blue, 48 h; at 12 µM (top of the series)
Outline: as §1

SMILES | activity change, negative = growth inhibition
CCCCn1nc(-c2ccccc2)c2ccccc21 | 19.1% (inactive)
COc1ccc(-c2n[nH]c3ccccc23)cc1 | -24.1% (inactive)
O=C(Cn1c2ccccc2c2ccncc21)N1CCCCC1 | -31.9% (inactive)
O=C(O)Cn1nc(-c2ccccc2)c2ccccc21 | -9.2% (inactive)
FC(F)(F)c1ccc(-c2n[nH]c3ccccc23)cc1 | -27.3% (inactive)
O=C(Cn1nc(-c2ccccc2)c2ccccc21)OC1CCC1 | -23.5% (inactive)
COC(=O)C(C)(C)n1nc(-c2ccccc2)c2ccccc21 | -6.64% (inactive)
COC(=O)Cn1nc(-c2ccccc2)c2cccc(C(F)(F)F)c21 | 1.65% (inactive)
COC(=O)Cn1nc(-c2ccccc2)c2ccc(C(F)(F)F)cc21 | -26.8% (inactive)
COC(=O)CCCn1nc(-c2ccccc2)c2ccccc21 | -23.8% (inactive)
O=C1OCCC1n1nc(-c2ccccc2)c2ccccc21 (stereo not given) | -11.6% (inactive)
CCC(=O)Cn1nc(-c2ccccc2)c2ccccc21 | -16.1% (inactive)
